Env fusion inh = HIV envelope-mediated fusion inhibition | 360,000 compounds, 1.1% hits | AID 651610 | HeLa-JRFL Env/CEM21 cell fusion, luciferase | inhibition, % at 12.3 µM;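 active = mean replicate inhibition score of at least 50 and every replicate individually at or above 50; inconclusive = only one of the two criteria met; inactive = mean below 50 and not all replicates reaching 50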
Wnt act = activates Wnt/beta-catenin signaling in a reporter cell assay; 300,000 compounds, 1.2% hits; activation, % at 9.35 µM; activator, plate reader; in the data active = activation above about 30%, passing the limit was not always enough; inconclusive = no clear call, values can overlap the other calls
ERAP1 HTS inh = ERAP1 (human) enzyme inhibition. Q9NZ08. recombinant ERAP1, Leu-AMC fluorescence, 60 min. inhibition, % at 10.7 µM. 340,000 compounds, 0.15% hits;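 active = mean replicate inhibition of at least 30%, or all replicates individually reaching that 30% level; inactive = mean below 30% and not every replicate reaching it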
Target sequence (Q9NZ08 whole entry, looked up): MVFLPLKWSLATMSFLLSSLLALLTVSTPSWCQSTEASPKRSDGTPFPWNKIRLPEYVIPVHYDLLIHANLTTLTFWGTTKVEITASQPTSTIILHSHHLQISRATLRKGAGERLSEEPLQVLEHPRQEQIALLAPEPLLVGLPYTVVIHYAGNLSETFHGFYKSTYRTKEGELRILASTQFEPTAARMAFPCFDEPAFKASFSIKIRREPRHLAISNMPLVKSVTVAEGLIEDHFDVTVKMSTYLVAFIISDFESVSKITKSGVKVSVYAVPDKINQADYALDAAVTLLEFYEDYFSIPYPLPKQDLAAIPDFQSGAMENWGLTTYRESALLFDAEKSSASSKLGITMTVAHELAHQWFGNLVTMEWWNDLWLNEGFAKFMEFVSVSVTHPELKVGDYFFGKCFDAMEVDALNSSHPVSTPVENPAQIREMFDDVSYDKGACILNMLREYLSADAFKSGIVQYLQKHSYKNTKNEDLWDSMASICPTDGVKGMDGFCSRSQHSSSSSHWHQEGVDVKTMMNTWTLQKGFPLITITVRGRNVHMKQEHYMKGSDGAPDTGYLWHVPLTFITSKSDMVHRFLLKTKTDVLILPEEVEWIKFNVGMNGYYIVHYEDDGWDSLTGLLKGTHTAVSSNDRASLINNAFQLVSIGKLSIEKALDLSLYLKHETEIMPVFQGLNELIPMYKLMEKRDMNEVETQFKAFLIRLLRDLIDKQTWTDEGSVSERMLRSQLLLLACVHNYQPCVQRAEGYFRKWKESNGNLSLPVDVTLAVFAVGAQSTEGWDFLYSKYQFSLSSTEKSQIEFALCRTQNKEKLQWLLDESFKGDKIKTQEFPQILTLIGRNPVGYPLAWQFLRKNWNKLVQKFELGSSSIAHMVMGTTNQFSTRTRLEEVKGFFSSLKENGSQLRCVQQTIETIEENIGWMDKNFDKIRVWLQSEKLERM
esBAF inh = blocks esBAF chromatin remodeling in mouse ES cells; reporter increase, % at 12.5 µM; Bmi1-luciferase knock-in reporter, 24 h; 100% = twice the neutral-well signal; 350,000 compounds, 2% hits; AID 602393; in the data active = activation above about 40%; inconclusive = no clear call, values can overlap the other calls;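 note: a rise in the Bmi1 reporter signal indicates esBAF inhibition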
MITF act = MITF TRPM1 promoter activation in melanoma cells | SK-MEL-5 TRPM1-promoter luciferase, 24 h; % of positive control, neutral wells = 0 | activation, % at 12.5 µM | 300,000 compounds, 0.75% hits;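 active = mean activation of at least 80% with every replicate also reaching 80%; inconclusive = mean reaches 80% but some replicate falls short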
Cneo AK release = causes C. neoformans cell lysis. adenylate kinase release luminescence, 4 h; normalised: neutral wells 0, clomiphene wells 100. lysis activity, % at 15 µM. 360,000 compounds, 0.2% hits;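 active = mean lysis activity across replicates of at least 80%, whatever share of replicates individually reach that level; inactive = mean lysis activity below 80%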
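Signal: Adenylate kinase release luminescence | Assay system: Log-phase Cryptococcus neoformans yeast cells | Input: Cells at 5 × 10^6 per mL | Buffer or medium: Fresh YPD growth medium | Compound: Single dose | Schedule: Static 4 h at 37 °C with compound, 1 h detection | Controls: Clomiphene | Read-out: Luminescence rise reflecting yeast cell lysis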
Of the large screens only hits and unclear results are named; the others gave an inactive call. Shown are actives, neighbours in structure and some others; about 3.5% of the full set was active somewhere.

C[C@@H]1CCCCO[C@@H](CN(C)C)[C@H](C)CN([C@H](C)CO)C(=O)c2cc(NC(=O)Nc3ccc(F)cc3)ccc2O1	none (no result: Wnt act, MITF act)
Cc1ccc(Nc2nc(N)nc(COC(=O)c3ccc(Br)o3)n2)cc1	none
CC(C)c1ccc(/C=N/Nc2ccc(C(=O)O)cc2)cc1	Env fusion inh 65.5 (no result: esBAF inh, Cneo AK release)
Cc1noc(C)c1NC(=O)Nc1cccc2c1O[C@H](CN(C)C(=O)Nc1cccc3ccccc13)[C@H](C)CN([C@H](C)CO)C2=O	none (no result: Wnt act, MITF act)
COc1ccc(-c2cc(=O)c3cc(C)ccc3[nH]2)cc1	Wnt act 45, MITF act 107
C[C@@H]1CN([C@@H](C)CO)C(=O)c2cc(NC(=O)CCN3CCOCC3)ccc2O[C@H]1CN(C)S(=O)(=O)c1ccc(F)cc1	none (no result: Wnt act, MITF act)
COc1ccc(N=C2SC(CC(=O)Nc3ccccc3)C(=O)N2Cc2ccco2)cc1 (stereo unspecified)	Wnt act 44.1 (no result: ERAP1 HTS inh)
Cc1cc(C(=O)CSc2nc(N)cc(=O)[nH]2)c(C)n1CCc1ccc(F)cc1	none (no result: Env fusion inh, Wnt act, ERAP1 HTS inh, esBAF inh, Cneo AK release)
COC(=O)[C@]1(Cc2ccccc2)N[C@H](CN(C)S(=O)(=O)c2ccc(C(F)(F)F)cc2)[C@@H]2C(=O)N(Cc3ccccc3)C(=O)[C@@H]21	Env fusion inh 69.5
O=C(c1cc(-c2ccccc2O)on1)N1CCOCC1	Wnt act 35.4, esBAF inh 50.7, MITF act 96.2
O=C(O)c1cc(N/N=C/c2ccncc2)ccc1Cl	none (no result: ERAP1 HTS inh)
CN1CCN(C(=O)c2cc(COc3ccccc3)on2)[C@@H](c2ccccc2)C1	Wnt act 42, esBAF inh 64, MITF act 91 (no result: Env fusion inh)
Cc1cccc(Nc2ncnc3ccccc23)c1	Wnt act 46.8 (no result: esBAF inh)
O=C(/C=C/Nc1cccc(C(F)(F)F)c1)c1ccc(Oc2ncccn2)cc1	esBAF inh 49.4 (no result: Env fusion inh, Wnt act, ERAP1 HTS inh)
CCOc1cccc(-c2nc3cc(C)ccc3o2)c1	esBAF inh 50.4 (no result: Env fusion inh, Wnt act, ERAP1 HTS inh)
O=C1CCCC2=C1C(c1ccc(Cl)cc1)n1c(s/c(=C\c3ccc4ccncc4c3)c1=O)=N2 (stereo unspecified)	Wnt act 36.0 (no result: ERAP1 HTS inh, esBAF inh, Cneo AK release)
CC(CCc1ccco1)NC(=O)CCc1nnc2ccc(NCc3ccccc3Cl)nn12 (stereo unspecified)	Env fusion inh 77
CS(=O)(=O)NN1C(=O)c2ccccc2NC1c1ccccc1F (stereo unspecified)	none
Brc1ccc2c(c1)C(C1=NCCN1)c1ccccc1CS2 (stereo unspecified)	Env fusion inh 62 (no result: esBAF inh)
CCOc1ccc(-c2nc(-c3cccnc3)no2)cc1	Wnt act 47 (no result: ERAP1 HTS inh)
O=C(C[C@H]1CC[C@H](NC(=O)Nc2ccccc2)[C@@H](CO)O1)NCc1cccc(F)c1	none (no result: Wnt act, MITF act)
COc1ccc(C(=O)C[n+]2cc(-c3ccc(OC)cc3)n3c2CCCC3)cc1	none (no result: Cneo AK release)
CCCCCCCN(c1ccccc1)[C@@H]1C[C@H]2CCCC(=O)N3CC[C@@H](C1)[C@@H]23	Env fusion inh 74
COc1ccc(S(=O)(=O)Nc2ccc3c(c2)C(=O)N([C@H](C)CO)C[C@H](C)[C@H](CN(C)C(=O)Nc2cccc4ccccc24)OCCCC[C@@H](C)O3)cc1	none (no result: Wnt act, ERAP1 HTS inh, MITF act)
C[C@@H]1CN([C@@H](C)CO)C(=O)c2cc(-c3cccc(F)c3)cnc2O[C@@H]1CN(C)S(=O)(=O)c1cccc(F)c1	none (no result: Wnt act, esBAF inh, MITF act)
COc1ccc(-c2nc(-c3cccnc3)no2)cc1	Wnt act 53 (no result: ERAP1 HTS inh, esBAF inh, MITF act, Cneo AK release)
COc1cc(SC)ccc1C(=O)Nc1ccc(C)cc1C	none (no result: Wnt act, ERAP1 HTS inh, esBAF inh, Cneo AK release)
FC(F)(F)c1ccccc1Cc1c(-c2cccc(Cl)c2)nc2ccc(Br)cn12	esBAF inh 42 (no result: MITF act)
CC1CCN(S(=O)(=O)c2ccc(Oc3ccc([N+](=O)[O-])cc3)cc2)CC1	Env fusion inh 72.4 (no result: ERAP1 HTS inh, esBAF inh, Cneo AK release)
CCOC(=O)/C(=N/Nc1ccc(C)cc1)S(=O)(=O)c1ccc(Cl)cc1	esBAF inh 54 (no result: Env fusion inh, Wnt act, ERAP1 HTS inh)
C[C@H](CO)N1C[C@H](C)[C@@H](CN(C)C(=O)c2ccccc2F)Oc2ncc(Br)cc2C1=O	none (no result: Wnt act, MITF act)
Cc1ccc(OCC(=O)O/N=C(\N)c2ccncc2)c(C)c1	esBAF inh 69, MITF act 161
CCc1ccccc1NC(=O)C1CCN(C(=O)c2cccs2)CC1	none
C[n+]1cccc(C(=O)NNC(=O)C23CC4CC(CC(C4)C2)C3)c1	ERAP1 HTS inh 109.3 (no result: esBAF inh, Cneo AK release)
CCNC(=O)[C@@H]1[C@@H](CO)[C@@H]2Cn3c(ccc(-c4cccc(OC)c4)c3=O)[C@@H]2N1Cc1nccs1	none (no result: Env fusion inh, Wnt act, MITF act)
Cc1ccc(OCC(=O)Nc2cccnc2Cl)cc1C	MITF act 87 (no result: Cneo AK release)
O=C(CSc1n[nH]c(=O)n1Cc1ccco1)c1ccc2c(c1)OCCO2	none
O=C(O)c1ccc(N/N=C/c2ccc(-c3ccccc3)cc2)cc1	MITF act 92.4 (no result: esBAF inh, Cneo AK release)
O=C(C[C@@H]1C=C[C@H](NS(=O)(=O)c2ccc(F)cc2)[C@H](CO)O1)N1CCN(c2ccccc2)CC1	none (no result: Wnt act, MITF act)
